Laboratory results published in the EternaBench riboswitch data.

Test system: MS2 coat protein
Assay: apparent Kd, MS2 coat protein; higher = weaker binding; RNA-MaP array; FMN 200 µM where present
In short: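 On Illumina sequencing-chip clusters, designs were transcribed by stalled E. coli RNA polymerase and titrated with SNAP-549-labelled MS2 coat protein (0.7 or 1.5 nM, doubling to 3 µM), without and then with constant ligand, in 100 mM Tris-HCl pH 7.5, 80 mM KCl, 4 mM MgCl2, BSA, DTT, yeast tRNA and Tween-20. Apparent Kd is the median of filtered per-cluster curve fits to green signal normalised to red-channel RNA signal and control-cluster median Fmax.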

[1] = designed as: OFF switch for flavin mononucleotide, no ligand
[2] = ligand present: flavin mononucleotide, designed as: OFF switch for flavin mononucleotide
[3] = designed as: ON switch for flavin mononucleotide, no ligand
[4] = ligand present: flavin mononucleotide, designed as: ON switch for flavin mononucleotide

| Sequence | apparent Kd [1] | apparent Kd [2] | apparent Kd [3] | apparent Kd [4] |
| --- | --- | --- | --- | --- |
| UUAUUAUAUGUAGGAUAUGCAUAUUAUUAUUAUGCAGAAGGACAUGAGGAUCACCCAUGUAUAUUGUUGUUGUAUAUUAUAUAU | 0.0251 µM | 0.0304 µM | – | – |
| UUAUUAUAUGUAGGAUAUGCAUAUUAUUAUUGUGCAGAAGGACAUGAGGAUCACCCAUGUAUAUUAUUAUUAUAUAUUAUAUAU | 0.0309 µM | 0.0497 µM | – | – |
| UUAUUAUGUGUAGGAUAUGCAUAUUAUCAUUAUGCAGAAGGACAUGAGGAUCACCCAUGUAUAUUAUUAUUAUAUAUUAUAUAU | 0.0155 µM | 0.0126 µM | – | – |
| UUAUUAUGUGUAGGAUAUGCAUAUUAUUAUUAUGCAGAAGGACAUGAGGAUCACCCAUGUAUAUUAUUAUUAUAUAUUAUAUGU | 0.0211 µM | 0.0442 µM | – | – |
| UUAUUUAUACAAGGAUAUCAAUUAUAUACACAUCCUACAUGAGGAUCACCCAUGUUUUAUUUUUUUGAGAAGGUGUAUUGUGGG | – | – | 0.0923 µM | 0.109 µM |
| UUAUUUAUGCAAGGAUAUCAAUUAUAUAGACGUCCUACAUGAGGAUCACCCAUGUUUAGUUUUUUUGAGAAGGUGCAUUGUCGG | – | – | 0.0431 µM | 0.0311 µM |
| UUCAUCGAUGAAGGAUAUCUAUGUCCAACAUGAGGAUCACCCAUGUUGAGGAUUACCUAUGUGUAGGAGAAGGUCAAUAUGACU | – | – | 0.00703 µM | 0.00639 µM |
| UUCAUGUGAGGAUAUAGUACUUCUUCUAUUAUUAUUGAGUACUAGAAGGCACAUGAGGAUCACCCAUGUAGUAC | 0.058 µM | 0.0209 µM | – | – |
| UUCAUGUGAGGAUAUGCGGCAUCAGGUGGGCCUGUCGCUGAGCAGAAGGCACAUGAGGAUCACCCAUGUGCUCC | 0.0164 µM | 0.0416 µM | – | – |
| UUCCUACAUGAGGAUCACCCAUGUCAGGAUAUCUCCUCACUGCGCUUGCGCAGUGAAUAGAGAAGGGACAGGCU | 0.0149 µM | 0.0193 µM | – | – |
| UUCCUGUCAGGAUAUGACUAGAUGCACGAAAGUGUUUUUAGUUAGAAGGGACAUGAGGAUCACCCAUGUAGUCC | 0.0241 µM | 0.04 µM | – | – |
| UUCCUGUCAGGAUAUGACUAGAUGCACGUUAGUGUGUUUACUUAGAAGGGACAUGAGGAUCACCCAUGUAUUCC | 0.0262 µM | 0.0243 µM | – | – |
| UUCGAGUAGCAAGGAUAUCUUAUUUAGAUUUUAAGAGAAGGUGCUUCACAGCUACAUGAGGAUCACCCAUGUCUUUCUUCUUAU | – | – | 0.0356 µM | 0.0263 µM |
| UUCGCACAUGAGGAUCACCCAUGUCAGGAUAUUGUGGUGGGAACAACUGGGAAACGCACGAGAAGGGACACACA | 0.0362 µM | 0.0322 µM | – | – |
| UUCGUGCAGCUUUGCUGUACGCGUACAUGAGGAUCACCCAUGUAGGAUAUGGUACGCUUUGUGUGCUAGAAGGAUAUGGAGAGG | 0.0187 µM | 0.0186 µM | – | – |
| UUCGUGCAGCUUUGCUGUACGCGUACAUGAGGAUCACCCAUGUAGGAUAUGGUAGGCUUUGCUUACUAGAAGGAUAUAGUGAUC | 0.153 µM | 0.221 µM | – | – |
| UUGAAAUUGUAAGGAUAUACUCUGUGAUGAAGAGUAGAAGGUACUUACAUGAGGAUCACCCAUGUUUAACGAGAUACUAAUCGU | – | – | 0.032 µM | 0.0166 µM |
| UUGAAUUUAAACAUGAGGAUCACCCAUGUGUCAUAGUUGAUAUAGGAUAUGCUUAUACUUUGAAAGCAGAAGGAUGACGAUACU | – | – | 0.0263 µM | 0.0119 µM |
| UUGACGGCAGGAUAUACAUGAGGAUCACCCAUGUAAAUUUUUCGUUUAACUUGAAUGUGUAGAAGGGCCAAAAU | 0.0194 µM | 0.0188 µM | – | – |
| UUGAGGUAGGAGAAGGACAGAGGCGGAAACACAAACAUGAGGAUCACCCAUGUAGGAUAUCCUACCUAACGAGGAUACCUCAAG | 0.0147 µM | 0.0267 µM | – | – |
| UUGAGGUCAGGAUAUGCAUGGCGGGACUUGCGUCGUGGCGUGGAGAAGGGACAUGAGGAUCACCCAUGUGGAGG | 0.129 µM | 0.0949 µM | – | – |
| UUGAGGUGCAAGAAGGAUCACAUGAGGAUCACCCAUGUGAUAUAAAGUCUCGAGAUUUUAUAUCGAUAGGAUAUUGCACCGAAC | – | – | 0.0199 µM | 0.0138 µM |
| UUGAUGUCAGGAUAUGCUUAAUAUAUUUUAUUAUAAUAUAUACAUGAGGAUCACCCAUGUAGAAGGGACAUUAU | 0.0291 µM | 0.0257 µM | – | – |
| UUGAUGUCAUCAGGAUAUAGUAUUUAAGACAUAUCUUCUUUCAAACAUGAGGAUCACCCAUGUCGCUAGAAGGGAUUAUUGAUU | 0.0168 µM | 0.013 µM | – | – |
| UUGAUGUGAGGAUAUGUGAUCUGCCUUCUAUAUAGAUGAUUACAGAAGGCACAUGAGGAUCACCCAUGUAGAUC | 0.0785 µM | 0.0589 µM | – | – |
| UUGCUACAUGAGGAUCACCCAUGUCAGGAUAUUGUGUAUACCGUGGAAGCUGUGUCGAUAAGAAGGGACUGUCU | 0.0266 µM | 0.0305 µM | – | – |
| UUGCUCGUGUGAGGAUAUGCCGCCGUUUCGGCUGCAGAAGGUACUUUAAUACAUGAGGAUCACCCAUGUCUCUGUUGUUUCGUG | – | – | 0.0265 µM | 0.0269 µM |
| UUGGACGUCGGAGGAUAUGUAGGAUAUUCCUACAUGAGGAUCACCCAUGUUGACAUGGAAGAAGGACAGAAGGACGAUGUCCAU | – | – | 0.352 µM | 0.00483 µM |

| Sequence | apparent Kd [1] | apparent Kd [2] | apparent Kd [3] | apparent Kd [4] |
| --- | --- | --- | --- | --- |
| UUGGACGUCGUAGGAUAGGUAGGAUAUUCCUACAUGAGGAUCACCCAUGUUGACAUGGAAGAAGGACAGAAGGACGAUGUCCAU | – | – | 0.142 µM | 0.0057 µM |
| UUGGACGUCGUAGGAUAUGUAAGAUAUUCCUACAUGAGGAUCACCCAUGUUGACAUGGAAGAAGGACAGAAGGACGAUGUCCAU | – | – | 0.00647 µM | 0.00487 µM |
| UUGGACGUCGUAGGAUAUGUAGAAUAUUCCUACAUGAGGAUCACCCAUGUUGACAUGGAAGAAGGACAGAAGGACGAUGUCCAU | – | – | 0.00697 µM | 0.00537 µM |
| UUGGACGUCGUAGGAUAUGUAGGAUAUUACUACAUGAGGAUCACCCAUGUUGACAUGGAAGAAGGACAGAAGGACGAUGUCCAU | – | – | 0.638 µM | 0.00652 µM |
| UUGGACGUCGUAGGAUAUGUAGGAUAUUCCUACAUGAGGAUCACCCAUGUUCACAUGGAAGAAGGACAGAAGGACGAUGUCCAU | – | – | 0.502 µM | 0.0058 µM |
| UUGGACGUCGUAGGAUAUGUAGGAUAUUCCUACAUGAGGAUCACCCAUGUUGACAUGGAAGAAGGACAGAAGGACAAUGUCCAU | – | – | 0.414 µM | 0.0075 µM |
| UUGGACGUCGUAGGAUAUGUAGGAUAUUCCUACAUGAGGAUCACCCAUGUUGACAUGGAAGAAGGACAGAAGGACGAUCUCCAU | – | – | 0.36 µM | 0.00549 µM |
| UUGGACGUCGUAGGAUAUGUAGGAUAUUCCUACAUGAGGAUCACCCAUGUUGACAUGGAAGAAGGACCGAAGGACGAUGUCCAU | – | – | 0.148 µM | 0.691 µM |
| UUGGACGUCGUAGGAUAUGUAGGAUAUUCCUACAUGAGGAUCACCCAUGUUGACAUGGAAGAAGGACUGAAGGACGAUGUCCAU | – | – | 0.763 µM | 0.0229 µM |
| UUGGACGUCGUAGGAUAUGUAGGAUAUUCCUACAUGAGGAUCACCCAUGUUGACAUGGAAGAAGGUCAGAAGGACGAUGUCCAU | – | – | 0.344 µM | 0.559 µM |
| UUGGACGUCGUAGGAUAUGUAGGAUUCUCCUACAUGAGGAUCACCCAUGUUGACAUGGAGGACGGACAGAAGGACGGUGUCCAU | – | – | 0.0141 µM | 0.00564 µM |
| UUGGACGUCGUAGGAUCUGUAGGAUAUUCCUACAUGAGGAUCACCCAUGUUGACAUGGAAGAAGGACAGAAGGACGAUGUCCAU | – | – | 0.00635 µM | 0.0037 µM |
| UUGGACGUCGUAGGAUGUGUAGGAUAUUCCUACAUGAGGAUCACCCAUGUUGACAUGGAAGAAGGACAGAAGGACGAUGUCCAU | – | – | 0.386 µM | 0.0129 µM |
| UUGGAGUACGUAGGAUAUGUAGGAUAUUCCUACAUGAGGAUCACCCAUGUAUGAAUGGAAGAAGGACAGAAGGACGUGCUCCAU | – | – | 0.0198 µM | 0.0139 µM |
| UUGGGACUAUCAGGAUAUGGUGUAGCCCAGUAAAGGACAUGAGGAUCACCCAUGUACCAUUGGUACCAGAAGGGAUGAUCCUAC | – | – | 0.0184 µM | 0.0148 µM |
| UUGGUUGUCGUAGGAUAUGGAGGAGAUUCCUACAUGAGGAUCACCCAUGUUCGCAUGGAAGAAGGCCAGAAGGACGAUGACCAU | – | – | 0.0805 µM | 0.0621 µM |
| UUGUACAUAGGAUAUAGUUGUUUGUACAUGAGGAUCACCCAUGUUAUGUAUGUUUUGCUUCUAGAAGGAUGUUGUU | 0.0332 µM | 0.0244 µM | – | – |
| UUGUGCUUAGAGAAGGUUCAAACUACAUAUUGCGCACAUGAGGAUCACCCAUGUUGGUGAAUAAGAAAGGAUAUUUGACUGUAC | 0.118 µM | 0.0852 µM | – | – |
| UUGUGCUUAGAGAAGGUUCAAACUACAUAUUGCGCACAUGAGGAUCACCCAUGUUGGUGAAUAAGAAAGGAUAUUUGACUGUAU | 0.131 µM | 0.098 µM | – | – |
| UUGUUGUGUGUAGGAUAUGCGUGUUAUUAUUAUGCAGAAGGACAUGAGGAUCACCCAUGUGUAUUGUUAUUAUAUAUUAUAUAU | 0.0214 µM | 0.0225 µM | – | – |
| UUUAAUCGAAACAUGAGGAUCACCCAUGUGUUGUAAUUAACAUAGGAUAUUUGUAUACUUUUGUAAGAGAAGGAUGAUAAUACU | – | – | 0.0224 µM | 0.0158 µM |
| UUUAGGAGUCAAGGAUAUGCUACCGUUUCGGUAGCAGAAGGUGAUCACAUGAGGAUCACCCAUGUAUGCAUGCGUGAGCGUGCU | – | – | 0.0501 µM | 0.623 µM |
| UUUAGUUUAGGAUAUGUAGACAUUAACAUGAGGAUCACCCAUGUAGAUCCUGAAUUGGCUACAGAAGGGAGCAUUU | 0.29 µM | 0.314 µM | – | – |
| UUUAGUUUAGGAUAUGUAGACGUUAACAUGAGGAUCACCCAUGUAGAUCCUGAAUUGGCUACAGAAGGAAGCAUUU | 0.285 µM | 0.531 µM | – | – |
| UUUAUAAAUUAGAAGGCAUGAUGAAUUACAAUAGACAUGAGGAUCACCCAUGUGUAUUCAUGUCAUGAGGAUAUAGUCAUAUAU | – | – | 0.00891 µM | 0.00645 µM |
| UUUAUAAAUUAGAAGGCGAGAUGAAUUACAAUAGACAUGAGGAUCACCCAUGUGUAUUCAUGUCUUGAGGAUAUAGUCAUAUAU | – | – | 0.118 µM | 0.0582 µM |
| UUUAUAUAGUAAGGAUAUGUAUUAAUUUUAUAGACAGAAGGUACUGACAUGAGGAUCACCCAUGUUUUAGUGUGGGCAUGUAGU | 0.358 µM | 0.549 µM | – | – |
